From ChEMBL document CHEMBL1145518, “Potent immune-modulating and anticancer effects of NKT cell stimulatory glycolipids” (2007) come the findings set out here.

Test [1] in a line: Induction of IFN-gamma secretion in human CD161+ CD3+ NKT cells at 10 ug/ml after 18 hrs relative to basal level. The format is functional. In short, it runs like this: (§1)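 Human Vα24i NKT cell lines were expanded for 10 days on irradiated (3,000 rad) autologous immature DCs with 10 units/ml IL-2. The cells (1 × 10^5) were cocultured with 5 × 10^4 irradiated immature CD14+ DCs plus glycolipid at 10 μg/ml. Supernatants were collected at 18 h and read on a 22-plex Luminex bead panel. Triplicates, mean ± SD.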

The nature of test [2]: Induction of IL2 secretion in human CD161+ CD3+ NKT cells at 10 ug/ml after 18 hrs relative to basal level. The class given is functional. In short, it runs like this:
as §1

Test [3] is described as follows: Induction of IL12p70 secretion in human CD161+ CD3+ NKT cells at 10 ug/ml after 18 hrs relative to basal level. The format is functional. In short, it runs like this:
as §1

The nature of test [4]: Induction of IL12p40 secretion in human CD161+ CD3+ NKT cells at 10 ug/ml after 18 hrs relative to basal level. The class given is functional. Summed up:
as §1

Test [5] is described as follows: Induction of RANTES secretion in human CD161+ CD3+ NKT cells at 10 ug/ml after 18 hrs relative to basal level. The class given is functional. Summed up:
as §1

Test [6] in a line: Induction of MIPalpha secretion in human CD161+ CD3+ NKT cells at 10 ug/ml after 18 hrs relative to basal level. The class given is functional. In short, it runs like this: as §1
Test [7] can be described thus: Induction of MCP1 secretion in human CD161+ CD3+ NKT cells at 10 ug/ml after 18 hrs relative to basal level. The class given is functional. In short, it runs like this: as §1
Test [8] in a line: Induction of IL8 secretion in human CD161+ CD3+ NKT cells at 10 ug/ml after 18 hrs relative to basal level. The class given is functional. Summed up: as §1
Test [9] is described as follows: Induction of TNFalpha secretion in human CD161+ CD3+ NKT cells at 10 ug/ml after 18 hrs relative to basal level. The format is functional. In short, it runs like this:
as §1

Test [10] can be described thus: Induction of IL3 secretion in human CD161+ CD3+ NKT cells at 10 ug/ml after 18 hrs relative to basal level. The format is functional. Summed up:
as §1

A short description of test [11]: Induction of GM-CSF secretion in human CD161+ CD3+ NKT cells at 10 ug/ml after 18 hrs relative to basal level. The class given is functional. In short, it runs like this:
as §1

Test [12] in a line: Induction of IL15 secretion in human CD161+ CD3+ NKT cells at 10 ug/ml after 18 hrs relative to basal level. The format is functional. Summed up: as §1
A short description of test [13]: Induction of IL4 secretion in human CD161+ CD3+ NKT cells at 10 ug/ml after 18 hrs relative to basal level. The class given is functional. In short, it runs like this: as §1
The nature of test [14]: Induction of IL6 secretion in human CD161+ CD3+ NKT cells at 10 ug/ml after 18 hrs relative to basal level. The class given is functional. In short, it runs like this: as §1
Test [15] in a line: Induction of IL10 secretion in human CD161+ CD3+ NKT cells at 10 ug/ml after 18 hrs relative to basal level. The format is functional. In short, it runs like this: as §1
A short description of test [16]: Induction of IL13 secretion in human CD161+ CD3+ NKT cells at 10 ug/ml after 18 hrs relative to basal level. The format is functional. In short, it runs like this: as §1
A further test relates to TC1. Briefly: Antitumor activity in TC1 cells xenografted C57BL/6 mouse assessed as suppression of tumor growth at 2 ug, iv. The format is functional, cell-based. In short, it runs like this: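 C57BL/6 mice (n = 5/group) were inoculated i.v. with TC-1 lung cancer cells. They were then treated i.v. with 2 μg glycolipid per mouse, or 100 μl of 1% DMSO, twice weekly for 4 weeks. Kaplan–Meier survival and body weight were followed, with tumor-free mice as an additional control.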

A further test has as its system 4T1. Briefly: Antitumor activity in mouse 4T1 cells xenografted BALB/c mouse assessed as suppression of tumor growth at 2 ug, iv. The class given is functional, cell-based. In short, it runs like this:
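BALB/c mice (n = 6) were inoculated s.c. with 4T1 breast cancer cells. From day 3 they were treated i.v. with glycolipid or vehicle twice weekly for 4 weeks. Tumor volume was recorded every 3 days for 1 month, and survival was monitored up to 54 days.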

Another test has as its system NKT. Briefly: Stimulation of cell expansion of human invariant CD161+/ Valpha24+/ CD56+/ CD3+ NKT cells by flow cytometry method. The class given is functional, cell-based. Summed up: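 CD56+ NK/NKT mixtures (2 × 10^6) were isolated from human leukopaks with anti-CD56 microbeads. They were cocultured with 4 × 10^5 autologous immature CD14+ DCs pulsed with glycolipid at 3 μg/ml, or with 0.3% DMSO, on day 2 for 18 h. Suspension cells were then transferred and kept in 100 units/ml IL-2 with fresh medium every 3 days. On day 9, CD161+/Vα24TCR+ cells were gated by flow cytometry and total Vα24i NKT cells counted. Triplicates, mean ± SD.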
A general note: A flow cytometer gives signals particle by particle.

Each structure is given as a SMILES string. The source made the active and inactive calls. No cut-off for these calls is given here.

As to `CCCCCCCCCCCCCC[C@@H](O)[C@@H](O)[C@H](CO[C@H]1O[C@H](CO)[C@H](O)[C@H](O)[C@H]1O)NC(=O)CCc1ccc(C(F)(F)F)cc1`, the Activity turned out to be 2.8 in [1]; 1.5 in [2]; 1.7 in [3]; 1.9 in test [4]; 1.7 in test [5]; 3.4 in test [6]. The Activity in test [7] worked out at 1.4; in test [8], 2.4; in test [9], 3.3; in [10], 1.6; in [11], 3.5; in [12], 2.1. Further, the Activity in test [13] came out at 2.4; in [14], 2.3; in test [15] it was 1.7; in [16], 2.1.
For the compound `CCCCCCCCCCCCCC[C@@H](O)[C@@H](O)[C@H](CO[C@H]1O[C@H](CO)[C@H](O)[C@H](O)[C@H]1O)NC(=O)CCCCCCCCCc1ccccc1`, the Activity in [1] is 4.2; in test [2] it was 3.4; in test [3] it was 2.3; in [4], 1.4; in test [5] it was 2.1; in [6], 3.4. The Activity in [7] was 1.5; in [8], 2.2; in test [9], 5.6; in [10] it was 1.8; in [11] it was 3.4; in [12] it was 2.3. In addition, the Activity is 3.2 in [13], 1.6 in [14], 1.4 in [15] and 1.6 in [16]. Besides, the outcome in the test on TC1, with 4T1 and with NKT was Active.
Consider `CCCCCCCCCCCCCCCCCCCCCCCCCC(=O)N[C@@H](CS[C@H]1O[C@H](CO)[C@H](O)[C@H](O)[C@H]1O)[C@H](O)[C@H](O)CCCCCCCCCCCCCC`, for which the Activity in test [1] was determined as 1.3; in [2], 1.2; in [3] it was 1; in test [4], 1.7; in [5] it was 1.5; in test [6], 1.5. In addition, the Activity in test [7] is 1.4; in test [8], 1.9; in [9] it was 2.5; in test [10], 1.1; in [11] it was 1.6; in [12], 1.8. The Activity was determined as 2.1 in test [13], 1.5 in [14], 0.6 in [15] and 1.6 in test [16].
With `CCCCCCCCCCCCCC[C@@H](O)[C@@H](O)[C@H](CO[C@H]1O[C@H](CO)[C@H](O)[C@H](O)[C@H]1O)NC(=O)CCCc1ccccc1`, the Activity in [1] is on record as 2.1; in test [2], 1.4; in test [3] it was 1.2; in test [4], 1.4; in test [5], 1.5; in test [6] it was 3.2. Moreover, the Activity was determined as 1 in [7]; 1.6 in test [8]; 3.3 in [9]; 1.8 in test [10]; 2.8 in test [11]; 2.2 in [12]. Besides, the Activity in test [13] was determined as 1.9; in [14] it was 1.6; in [15], 1.3; in test [16] it was 1.6.
As to `CCCCCCCCCCCCCC[C@@H](O)[C@@H](O)[C@H](CO[C@H]1O[C@H](CO)[C@H](O)[C@H](O)[C@H]1O)NC(=O)CCc1ccc(CC(C)C)cc1`, the Activity came to 1.9 in test [1]; 1.3 in test [2]; 1.8 in test [3]; 1.8 in [4]; 1.3 in test [5]; 2.8 in [6]. Besides, the Activity in test [7] came to 0.9; in test [8] it was 5.5; in [9], 1.9; in [10] it was 1.9; in test [11], 3.8; in [12], 2.2. Further, the Activity is listed as 2.2 in test [13], 2.1 in test [14], 2.2 in test [15] and 1.4 in [16]. In addition, in the test with NKT, the result was Active.
As for `CCCCCCCCCCCCCCCCCCCCCCCCCC(=O)N[C@@H](CO[C@@H]1O[C@H](CO)[C@H](O)[C@H](OS(=O)(=O)[O-])[C@H]1O)[C@H](O)[C@H](O)CCCCCCCCCCCCCC.[Na+]`, the Activity in [1] is 2.2; in test [2], 1.6; in test [3], 1.6; in test [4], 1.8; in test [5], 1.5; in test [6], 3.2. For the same compound, the Activity in test [7] is reported as 1.5; in [8], 1.9; in test [9], 3.7; in test [10], 2.3; in test [11], 4.1; in test [12] it was 2.2. Also, the Activity in [13] is given as 2.9; in test [14], 1.9; in test [15], 1.8; in test [16], 2.4.
